# Measured values published in ChEMBL document CHEMBL4311940, “Design, Synthesis, and Biological Evaluation of 4-Methyl Quinazoline Derivatives as Anticancer Agents Simultaneously Targeting Phosphoinositide 3-Kinases and Histone Deacetylases” (J Med Chem, 2019).
# Activity calls are given as the source filed them. No cut-off for these calls is given here.
# How the values were obtained:
# [1] = species: Homo sapiens; assay: Inhibition of PI3K in human HCT116 cells assessed as reduction in AKT phosphorylation at S473 residue at 0.5 to 5 uM after 16 hrs by Western blot analysis; assay type: cell-based
# In short: (§1)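 Immunoblot of HCT116 lysates (RIPA). 40 μg protein per lane on 10−12% SDS-PAGE, transferred to nitrocellulose, blocked 0.5 h in 5% milk/TBST. Primary antibodies 1:1000 overnight at 4 °C, secondary 1:1000 for 1 h, bands visualized by enhanced ECL.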
# [2] = molecular target: Serine/threonine-protein kinase mTOR (Homo sapiens, UniProt P42345); assay: Inhibition of recombinant human N-terminal FLAG-tagged mTOR (1362 to end amino acids) using ULight-4E-BP1 as substrate incubated for 1 hr by LANCE Ultra assay
# In short: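 mTOR protein, compound, ULight-4E-BP1 (Thr37/46) peptide and ATP in kinase buffer, 30 min at room temperature. LANCE detection buffer with EDTA and Eu-anti-phospho-4E-BP1 (Thr37/46) antibody added, then 1 h equilibration at room temperature. TR-FRET read; IC50 by curve fitting.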
# [3] = system: HCT-116; assay: Induction of cell cycle arrest in human HCT116 cells assessed as accumulation at G1 phase at 100 to 500 nM after 24 hrs by propidium iodide/RNase staining-based FACS analysis; assay type: functional
# In short: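 HCT116 cells cultured overnight in 6-well plates, exposed to compound at various concentrations for 24 h; FxCycle PI/RNase staining and flow cytometry for cell cycle phase distribution.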
# [4] = Half life in mouse plasma at 0.02 mM by LC/MS analysis; assay type: ADME, cell-free
# In short: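 Spiking solution of 0.02 mM compound, 0.05 mM sodium phosphate, 0.5% BSA prewarmed 5 min at 37 °C, mixed with prewarmed mouse plasma; quenched with acetonitrile at time points; LC/MS; T1/2 = 0.693/K from ln(concentration) vs time.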
# [5] = Half life in mouse liver microsomes preincubated for 5 mins followed by NADPH addition by LC/MS analysis; assay type: ADME, Microsome
# In short: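 Mouse liver microsomes (0.5 mg/mL protein) with compound preincubated 5 min at 37 °C, started with NADPH; quenched with acetonitrile at time points; LC/MS. T1/2 = 0.693/K from ln(concentration) vs time; Clint scaled with factor 3937.5.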
# [6] = system: THP-1; assay: Antiproliferative activity against human THP1 cells after 96 hrs by MTT assay; assay type: functional, cell-based; conditions: THP-1, 96 h
# [7] = system: HCT-116; assay: Antitumor activity against human HCT116 cells xenografted in athymic nude BALB/c mouse assessed as tumor growth inhibition at 100 mpk, po measured 2 times every week relative to control; assay type: functional; conditions: HCT-116, po, read-out: TGI
# In short: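 Female BALB/c-nu/nu mice, 6–8 weeks, given 2 × 10^6 HCT116 cells in 0.2 mL saline s.c. right flank; randomized at 100–200 mm3. Daily oral dosing in 0.5% cmc with Tween 80; vehicle controls.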
# [8] = Drug level in tumor of human HCT116 cells xenografted in athymic nude BALB/c mouse at 100 mpk, po by LC/MS/MS analysis; assay type: ADME, organism-based, Neoplasm; conditions: in vivo, 100 mg/kg
# In short: (§2)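 HCT116 xenografted nude mice given daily oral doses; tumor tissue sampled 1 h after final dose and compound level measured (ng/g).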
# [9] = Drug level in tumor of human HCT116 cells xenografted in athymic nude BALB/c mouse at 150 mpk, po by LC/MS/MS analysis; assay type: ADME, organism-based, Neoplasm; conditions: in vivo, 150 mg/kg; in short: as §2
# [10] = system: HGC-27; assay: Antitumor activity against human HGC27 cells xenografted in athymic nude BALB/c mouse assessed as tumor growth inhibition at 100 mpk, po measured 2 times every week; assay type: functional; conditions: HGC-27, po, read-out: TGI
# [11] = system: HGC-27; assay: Antitumor activity against human HGC27 cells xenografted in athymic nude BALB/c mouse assessed as tumor growth inhibition at 30 mpk, ip measured 2 times every week; assay type: functional; conditions: HGC-27, ip, read-out: TGI
# In short: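 HGC-27 xenograft: 2 × 10^6 cells in 0.2 mL saline s.c. right flank of female BALB/c-nu/nu mice (6–8 weeks); randomized at 100–200 mm3. Oral dosing in 0.5% cmc with Tween 80, intraperitoneal in saline; vehicle given orally daily.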
# [12] = Toxicity in athymic nude BALB/c mouse xenografted with human HGC27 cells assessed as reduction in body weight at 30 mpk, ip measured 2 times every week relative to control; assay type: organism-based; design: scale not given: the % may be the effect or the level left; conditions: in vivo, 30 mg/kg
# [13] = Drug level in BALB/c mouse plasma xenografted with human HGC27 cells at 100 mg/kg, po measured 0.5 hrs post last dose; assay type: ADME, organism-based
# In short: (§3)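 HGC-27 xenografted nude mice dosed po (0.5% cmc/Tween 80) or ip (saline); at end of treatment, 0.5 h after final dose, plasma and tumor tissue collected and compound concentration measured (ng/mL plasma, ng/g tumor).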
# [14] = Drug level in BALB/c mouse plasma xenografted with human HGC27 cells at 200 mg/kg, po measured 0.5 hrs post last dose; assay type: ADME, organism-based; in short: as §3
# [15] = Drug level in BALB/c mouse plasma xenografted with human HGC27 cells at 30 mg/kg, ip measured 0.5 hrs post last dose; assay type: ADME, organism-based; in short: as §3
# [16] = Drug level in tumor of human HGC27 cells xenografted in BALB/c mouse at 100 mg/kg, po measured 0.5 hrs post last dose; assay type: ADME, organism-based, Neoplasm; conditions: read-out: Drug uptake; in short: as §3
# [17] = Drug level in tumor of human HGC27 cells xenografted in BALB/c mouse at 200 mg/kg, po measured 0.5 hrs post last dose; assay type: ADME, organism-based, Neoplasm; conditions: read-out: Drug uptake; in short: as §3
# [18] = system: Mus musculus; assay: In vivo inhibition of HDAC in tumor of human HGC27 cells xenografted in athymic nude BALB/c mouse assessed as increase in acetylated histone-H3 expression by DAB staining based immunohistochemistry method; assay type: functional, organism-based
# In short: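 HGC-27 xenograft tumors from treated and vehicle mice immunostained for Ki67, Ac-H3 and p-AKT(S473) (200×); integrated optical density analysed; mean ± SEM, n = 5−7, one-way ANOVA versus vehicle.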
# [19] = Mutagenicity in Salmonella typhimurium TA97 at 5 to 500 ug/plate in presence of s9 mix by Ames test; assay type: toxicity, subcellular; conditions: salmonella enterica subsp. enterica serovar typhimurium
# In short: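 Plate incorporation method at 5, 50 and 500 μg/plate, with and without S9 activation. At least three plates per dose, incubated 72 h at 37 °C, revertants counted. Mean revertants compared with vehicle and positive controls.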
# [20] = species: Homo sapiens; assay: Inhibition of PI3K in human HCT116 cells assessed as reduction in AKT phosphorylation at S473 residue at 0.02 to 0.5 uM after 16 hrs by Western blot analysis; assay type: cell-based; in short: as §1
# [21] = molecular target: Histone deacetylase 1 (Homo sapiens, UniProt Q13547); assay: Inhibition of recombinant C-terminal His/FLAG-tagged HDAC1 (unknown origin) expressed in baculovirus infected Sf9 insect cells using Ac-peptide as substrate preincubated for 15 mins followed by substrate addition and measured after 1 hr
# [22] = molecular target: PI3-kinase p110-delta/p85-alpha (Homo sapiens, UniProt O00329); assay: Inhibition of recombinant human His-tagged PIK3CD/PIK3R1 expressed in baculovirus expression system using PIP2 as substrate incubated for 1 hr by ADP-glo assay
# [23] = species: Homo sapiens; assay: Inhibition of HDAC/PI3K in human HCT116 cells assessed as increase in cleaved caspase-3 level at 0.02 to 0.5 uM after 16 hrs by Western blot analysis; assay type: cell-based; in short: as §1
# PI3-kinase p110-delta/p85-alpha, sequence (P27986 whole entry): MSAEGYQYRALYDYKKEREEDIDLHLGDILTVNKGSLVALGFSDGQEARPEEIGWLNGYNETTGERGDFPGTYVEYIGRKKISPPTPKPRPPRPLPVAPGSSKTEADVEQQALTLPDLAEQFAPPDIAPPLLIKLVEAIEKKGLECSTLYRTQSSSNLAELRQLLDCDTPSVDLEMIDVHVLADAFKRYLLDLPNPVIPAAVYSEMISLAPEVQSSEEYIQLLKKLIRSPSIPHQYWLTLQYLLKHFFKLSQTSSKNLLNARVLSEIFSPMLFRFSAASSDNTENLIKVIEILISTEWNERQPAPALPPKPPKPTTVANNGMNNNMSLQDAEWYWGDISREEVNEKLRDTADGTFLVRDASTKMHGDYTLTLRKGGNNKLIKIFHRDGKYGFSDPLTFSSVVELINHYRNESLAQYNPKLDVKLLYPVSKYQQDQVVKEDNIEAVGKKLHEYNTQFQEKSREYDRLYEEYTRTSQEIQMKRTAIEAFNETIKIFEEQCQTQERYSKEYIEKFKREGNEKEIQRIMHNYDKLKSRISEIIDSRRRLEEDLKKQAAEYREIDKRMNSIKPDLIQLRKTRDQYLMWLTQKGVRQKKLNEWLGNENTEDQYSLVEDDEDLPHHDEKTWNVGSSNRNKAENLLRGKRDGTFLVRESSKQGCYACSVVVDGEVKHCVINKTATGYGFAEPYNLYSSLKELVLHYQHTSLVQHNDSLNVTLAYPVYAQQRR
# PI3-kinase p110-delta/p85-alpha, sequence (O00329 whole entry): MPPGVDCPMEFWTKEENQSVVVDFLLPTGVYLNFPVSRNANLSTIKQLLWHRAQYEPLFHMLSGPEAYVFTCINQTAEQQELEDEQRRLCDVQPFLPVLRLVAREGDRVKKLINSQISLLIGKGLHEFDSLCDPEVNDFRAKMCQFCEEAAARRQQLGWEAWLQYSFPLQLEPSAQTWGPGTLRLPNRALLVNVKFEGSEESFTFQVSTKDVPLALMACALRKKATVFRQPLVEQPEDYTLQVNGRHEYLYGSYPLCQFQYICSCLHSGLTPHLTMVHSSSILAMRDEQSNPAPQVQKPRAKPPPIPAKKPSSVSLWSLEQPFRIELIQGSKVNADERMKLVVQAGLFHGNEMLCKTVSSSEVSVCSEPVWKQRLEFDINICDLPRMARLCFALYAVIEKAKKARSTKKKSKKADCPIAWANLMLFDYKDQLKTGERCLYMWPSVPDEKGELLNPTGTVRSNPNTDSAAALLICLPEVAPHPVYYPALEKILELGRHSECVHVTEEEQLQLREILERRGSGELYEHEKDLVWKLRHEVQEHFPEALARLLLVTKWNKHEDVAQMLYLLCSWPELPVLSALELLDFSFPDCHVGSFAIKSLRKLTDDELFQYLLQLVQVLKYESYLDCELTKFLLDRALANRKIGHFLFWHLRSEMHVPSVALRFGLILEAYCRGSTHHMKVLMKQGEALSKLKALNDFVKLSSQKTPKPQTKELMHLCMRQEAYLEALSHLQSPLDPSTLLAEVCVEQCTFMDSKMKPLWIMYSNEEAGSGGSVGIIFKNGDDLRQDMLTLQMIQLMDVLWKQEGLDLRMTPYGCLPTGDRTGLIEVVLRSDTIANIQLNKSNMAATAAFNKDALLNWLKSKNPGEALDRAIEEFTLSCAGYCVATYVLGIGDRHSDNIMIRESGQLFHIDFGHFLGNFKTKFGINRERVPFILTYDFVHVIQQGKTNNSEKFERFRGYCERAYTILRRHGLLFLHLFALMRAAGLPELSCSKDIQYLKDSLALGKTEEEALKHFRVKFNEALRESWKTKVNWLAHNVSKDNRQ
# Histone deacetylase 1, sequence (Q13547 whole entry): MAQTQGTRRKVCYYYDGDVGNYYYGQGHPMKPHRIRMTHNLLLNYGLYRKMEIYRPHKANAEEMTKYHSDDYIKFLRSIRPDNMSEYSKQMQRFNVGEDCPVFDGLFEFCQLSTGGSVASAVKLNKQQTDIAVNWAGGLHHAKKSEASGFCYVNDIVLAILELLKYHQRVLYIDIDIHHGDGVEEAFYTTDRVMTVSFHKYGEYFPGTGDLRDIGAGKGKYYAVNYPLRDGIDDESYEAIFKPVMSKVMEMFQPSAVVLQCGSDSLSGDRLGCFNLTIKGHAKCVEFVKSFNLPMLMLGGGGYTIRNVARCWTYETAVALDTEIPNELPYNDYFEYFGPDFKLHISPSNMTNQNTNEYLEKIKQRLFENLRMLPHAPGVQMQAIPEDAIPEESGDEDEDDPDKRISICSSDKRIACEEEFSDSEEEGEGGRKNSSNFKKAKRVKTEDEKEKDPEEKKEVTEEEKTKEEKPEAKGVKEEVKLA
smiles,measurement,setting,value
COc1ncc(-c2cc(OCCCCCCC(=O)NO)c3ncnc(C)c3c2)cc1F,inhibition,[1],Active
same,IC50,[2],2860 nM
same,Activity,[3],Dose-dependent effect
same,half-life at 20 µM,[4],72 min
same,half-life,[5],24.6 min
same,IC50,[6],5400 nM
same,inhibition in vivo at 100 mg/kg,[7],18.3%
same,Drug uptake,[8],72.7 ng/g
same,Drug uptake,[9],74.8 ng/g
same,inhibition in vivo at 100 mg/kg,[10],15.2%
same,inhibition in vivo at 30 mg/kg,[11],62.6%
same,Activity,[12],20%
same,concentration at 0.5 h,[13],179 ng/mL
same,concentration at 0.5 h,[14],232 ng/mL
same,concentration at 0.5 h,[15],577 ng/mL
same,concentration at 0.5 h,[16],36.6 ng/g
same,concentration at 0.5 h,[17],105 ng/g
same,inhibition,[18],Active
same,Activity,[19],Non-Toxic
COc1ccc(-c2cc(OCCN(C)c3ncc(C(=O)NO)cn3)c3ncnc(C)c3c2)cn1,inhibition,[20],Active
same,IC50,[21],1.3 nM
same,IC50,[22],29 nM
same,IC50,[2],6260 nM
same,inhibition,[23],Active
same,Activity,[3],Dose-dependent effect
same,IC50,[6],910 nM
same,Activity,[19],Non-Toxic
